We go through 19 compounds from ChEMBL document CHEMBL4138074, “(Indolylalkyl)piperidine carbamates as inhibitors of fatty acid amide hydrolase (FAAH)” (Medchemcomm, 2017).

For series [1], the target named is T1, Fatty-acid amide hydrolase 1 (Rattus norvegicus, UniProt P97612).
T1 sequence (P97612 whole entry): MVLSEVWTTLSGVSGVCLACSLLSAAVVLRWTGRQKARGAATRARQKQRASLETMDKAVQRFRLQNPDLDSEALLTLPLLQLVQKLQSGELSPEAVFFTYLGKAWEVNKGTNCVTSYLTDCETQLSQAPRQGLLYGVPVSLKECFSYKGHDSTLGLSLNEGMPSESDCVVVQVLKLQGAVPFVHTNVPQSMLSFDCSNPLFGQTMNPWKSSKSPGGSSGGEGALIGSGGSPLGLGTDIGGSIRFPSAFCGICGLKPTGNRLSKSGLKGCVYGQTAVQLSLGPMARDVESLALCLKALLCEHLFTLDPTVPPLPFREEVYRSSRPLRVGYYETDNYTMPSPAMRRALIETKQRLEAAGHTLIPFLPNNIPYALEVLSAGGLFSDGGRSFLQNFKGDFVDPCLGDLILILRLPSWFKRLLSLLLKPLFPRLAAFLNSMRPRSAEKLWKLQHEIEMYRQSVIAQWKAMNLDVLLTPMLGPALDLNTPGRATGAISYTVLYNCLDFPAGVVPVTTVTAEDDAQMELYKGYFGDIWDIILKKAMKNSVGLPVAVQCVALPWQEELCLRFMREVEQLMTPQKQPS
Nature of the series: Inhibition of FAAH in rat brain microsomes assessed as reduction in enzyme-mediated 4-pyren-1-ylbutanoic acid release using N-(2-hydroxyethyl)-4-pyren-1-ylbutanamide as substrate incubated fro 60 mins by reversed phase HPLC method. An outline of the steps:
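Rat brain microsomes as enzyme source; fluorogenic substrate N-(2-hydroxyethyl)-4-pyren-1-ylbutanamide, with Triton X-100 in the incubation buffer to solubilize substrate and stabilize the membrane-bound enzyme. Incubation 60 min. Released 4-pyren-1-ylbutanoic acid quantified by reversed-phase HPLC with fluorescence detection, using 6-pyren-1-ylhexanoic acid as internal standard. Product is compared with and without inhibitor. IC50 is the mean of at least two independent determinations.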

Series [2] can be described thus: Metabolic stability in rat liver S9 fractions assessed as parent compound remaining in presence of NADPH incubated fro 30 mins by HPLC and MS-detection based method. The class given is ADME, subcellular, S9 fraction. The note with it: read-out: Stability. An outline of the steps:
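Compound incubated with rat liver S9 fraction plus cofactor NADPH for 30 min. Parent remaining measured by reversed-phase HPLC with MS detection and expressed as percent of parent. Mean ± SD of three independent determinations.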

Series [3] is described as follows: Metabolic stability in porcine blood plasma assessed as parent compound remaining incubated fro 30 mins by HPLC and MS-detection based method. In kind it is ADME, cell-free, Sus scrofa. The note with it: pig, read-out: Stability. An outline of the steps: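 Porcine blood plasma incubation, 30 min. Remaining parent quantified by reversed-phase HPLC with MS detection and reported as percent remaining. Mean ± SD, n = 3 independent determinations.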

`O=C(Oc1ccccc1)N1CCC(CCCCn2ccc3ccccc32)CC1`: in series [1], the IC50 came out at 180 nM. Besides, the remaining at 0.5 h in series [2] is 78%; in series [3], 87%.
Regarding `Cc1ccc2c(ccn2CCC2CCN(C(=O)Oc3ccccc3)CC2)c1`, in series [1], the IC50 is 700 nM.
Same read-out and setting: under `COc1ccc2c(ccn2CCC2CCN(C(=O)Oc3ccccc3)CC2)c1` stands 360 nM.
Turning to `O=C(Oc1ccccc1)N1CCC(CCn2ccc3ccccc32)CC1`, in series [1], the half-maximal inhibitory concentration (IC50) is 110 nM. Also, the remaining at 0.5 h came to 87% in series [2] and 94% in series [3].
On to `O=C(Oc1ccccc1)N1CCC(CCn2ccc3cc(Cl)ccc32)CC1`, for which the IC50 in series [1] is 410 nM.
Still for that read-out and setting: under `O=C(Oc1ccccc1)N1CCN(CCn2ccc3cccnc32)CC1` stands 200 nM.
As to `O=C(Oc1ccccc1)N1CCC(Cn2ccc3ccccc32)CC1`, in series [1], the IC50 stood at 9800 nM. In addition, the remaining at 0.5 h in series [2] is 63%; in series [3], 93%.
Consider `O=C(Oc1ccccc1)N1CCC(CCn2ccc3c(F)cccc32)CC1`, for which the IC50 in series [1] was determined as 110 nM.
The same measure, in the same setting: under `O=C(Oc1ccccc1)N1CCC(CCn2ccc3ncccc32)CC1` stands 1700 nM.
As to `O=C(Oc1ccccc1)N1CCN(CCn2ccc3ccc(F)cc32)CC1`, in series [1], the IC50 is 180 nM.
On the same count and under the same terms, in the case of `O=C(Oc1ccccc1)N1CCN(CCn2ccc3cnccc32)CC1` it was 790 nM.
As for `O=C(Oc1ccccc1)N1CCC(CCn2ccc3ccc(F)cc32)CC1`, the IC50 in series [1] came to 46 nM. Besides, the figures for the remaining at 0.5 h in series [2] and in series [3] were 82% and 93%, respectively.
Consider `O=C(Oc1ccccc1)N1CCC(CCCn2ccc3ccccc32)CC1`, for which the IC50 in series [1] came to 570 nM. In addition, the remaining at 0.5 h turned out to be 80% in series [2] and 93% in series [3].
For `O=C(Oc1ccccc1)N1CCC(CCn2ccc3cccc(F)c32)CC1`, in series [1], the concentration for half-maximal inhibition (IC50) was determined as 52 nM.
On the same count and under the same terms, under `O=C(Oc1ccccc1)N1CCN(CCn2ccc3ccncc32)CC1` stands 310 nM.
As for `O=C(Oc1ccccc1)N1CCC(CCn2ccc3cc(F)ccc32)CC1`, in series [1], the IC50 amounted to 130 nM.
For the compound `N#Cc1ccc2c(ccn2CCC2CCN(C(=O)Oc3ccccc3)CC2)c1`, the 50% inhibitory concentration (IC50) in series [1] came out at 970 nM.
With `CN(CCCCCn1ccc2ccc(F)cc21)C(=O)Oc1ccccc1`, the 50% inhibitory concentration (IC50) in series [1] came to 1600 nM. Further, the remaining at 0.5 h stood at 65% in series [2] and 93% in series [3].
As to `O=C(Oc1ccccc1)N1CCC(CCn2c3ccccc3c3ccccc32)CC1`, the IC50 in series [1] is 410 nM.
